# Measured values: ChEMBL document CHEMBL1141651, “Discovery of a potent, selective, and orally active proteasome inhibitor for the treatment of cancer” (J Med Chem, 2008)
# pIC50: −log10 of the molar value.
# Legend:
# [1] = molecular target: Prothrombin (Homo sapiens) (UniProt P00734); test: Inhibition of human thrombin at 10 uM
# [2] = molecular target: Stromelysin-1 (Homo sapiens) (UniProt P08254); test: Inhibition of human MMP3 at 10 uM
# [3] = Half life in CD1 mouse at 4 mg/kg, iv; format: ADME, organism-based; set-up: dose 4 mg/kg, route intravenous; details: in vivo
# Outline: (§1)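 Female Sprague–Dawley rats and CD-1 mice each received a single iv or oral (po) dose. Terminal half-life and systemic clearance were estimated from plasma exposure over time, alongside AUC0→∞, Vss and absolute oral bioavailability.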
# Homo sapiens = species: Homo sapiens; test: Inhibition of human tryptase at 10 uM
# Caspase-8 (Homo sapiens) = Caspase-8 (Homo sapiens) (UniProt Q14790); test: Inhibition of human caspase 8 at 10 uM
# Chain of Caspase-8 (Homo sapiens) (Q14790 217-374 limits assumed): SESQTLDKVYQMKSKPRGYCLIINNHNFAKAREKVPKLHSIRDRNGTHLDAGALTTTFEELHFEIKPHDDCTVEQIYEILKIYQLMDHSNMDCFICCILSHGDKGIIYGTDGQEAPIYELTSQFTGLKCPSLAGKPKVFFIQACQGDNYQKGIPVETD
# Chain of Caspase-8 (Homo sapiens) (Q14790 385-479 limits assumed): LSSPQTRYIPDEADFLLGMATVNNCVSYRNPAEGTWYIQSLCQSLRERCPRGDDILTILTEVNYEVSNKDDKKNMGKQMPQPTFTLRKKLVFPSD
# Cytochrome P450 1A2 = Cytochrome P450 1A2 (Homo sapiens, UniProt P05177); test: Inhibition of human recombinant CYP1A2 upto 30 uM; format: ADME; details: recombinant enzyme
# Chain of Cytochrome P450 1A2 (P05177 whole entry, canonical isoform): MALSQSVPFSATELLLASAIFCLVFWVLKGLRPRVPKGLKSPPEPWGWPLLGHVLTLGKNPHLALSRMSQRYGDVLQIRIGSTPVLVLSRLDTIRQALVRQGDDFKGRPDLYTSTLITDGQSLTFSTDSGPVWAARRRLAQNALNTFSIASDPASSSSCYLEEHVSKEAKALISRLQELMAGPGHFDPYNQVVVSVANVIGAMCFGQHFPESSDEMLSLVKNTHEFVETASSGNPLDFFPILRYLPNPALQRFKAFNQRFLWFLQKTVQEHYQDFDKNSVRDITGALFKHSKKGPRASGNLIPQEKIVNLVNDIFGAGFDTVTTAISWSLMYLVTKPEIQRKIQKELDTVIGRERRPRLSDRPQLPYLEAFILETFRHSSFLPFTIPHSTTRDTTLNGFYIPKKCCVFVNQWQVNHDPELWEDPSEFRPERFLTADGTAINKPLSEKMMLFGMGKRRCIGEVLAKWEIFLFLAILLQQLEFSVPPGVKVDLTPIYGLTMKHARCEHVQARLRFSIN
# Outline: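 Recombinant human cytochrome P-450 isoforms were tested with fluorescent P-450 substrates, at test concentrations up to 30 µM.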
# A2780 = test: Cytotoxicity against human A2780 cells; format: functional, cell-based
# Outline: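 Antiproliferative activity was measured in A2780 ovarian carcinoma cells with a standard colorimetric assay of cell proliferation and viability. Results are expressed as IC50.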
# [4] = molecular target: Interstitial collagenase (Homo sapiens) (UniProt P03956); test: Inhibition of human MMP1 at 10 uM
# Chain of Interstitial collagenase (Homo sapiens) (P03956 whole entry): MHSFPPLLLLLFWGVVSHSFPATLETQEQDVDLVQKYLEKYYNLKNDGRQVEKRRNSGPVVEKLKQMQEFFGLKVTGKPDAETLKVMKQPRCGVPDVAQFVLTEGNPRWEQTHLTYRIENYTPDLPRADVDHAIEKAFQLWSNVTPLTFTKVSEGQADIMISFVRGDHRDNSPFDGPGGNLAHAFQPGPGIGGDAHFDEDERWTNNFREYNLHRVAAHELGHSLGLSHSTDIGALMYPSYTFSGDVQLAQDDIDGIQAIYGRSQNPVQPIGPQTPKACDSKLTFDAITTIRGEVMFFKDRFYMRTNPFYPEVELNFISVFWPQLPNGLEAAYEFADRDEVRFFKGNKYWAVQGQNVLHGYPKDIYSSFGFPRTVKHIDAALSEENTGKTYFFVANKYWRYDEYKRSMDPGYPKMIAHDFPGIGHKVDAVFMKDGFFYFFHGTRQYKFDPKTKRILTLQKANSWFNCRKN
# [5] = Inhibition of chymotrypsin-like activity of human erythrocyte 20S proteasome
# Outline: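 Isolated 20S proteasome purified from human erythrocytes was tested in a fluorimetric kinetic assay of chymotrypsin-like activity. Potency is reported as IC50.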
# [6] = molecular target: Endothelin-converting enzyme 1 (Homo sapiens) (UniProt P42892); test: Inhibition of human ECE1 at 10 uM
# Chain of Endothelin-converting enzyme 1 (Homo sapiens) (P42892 whole entry): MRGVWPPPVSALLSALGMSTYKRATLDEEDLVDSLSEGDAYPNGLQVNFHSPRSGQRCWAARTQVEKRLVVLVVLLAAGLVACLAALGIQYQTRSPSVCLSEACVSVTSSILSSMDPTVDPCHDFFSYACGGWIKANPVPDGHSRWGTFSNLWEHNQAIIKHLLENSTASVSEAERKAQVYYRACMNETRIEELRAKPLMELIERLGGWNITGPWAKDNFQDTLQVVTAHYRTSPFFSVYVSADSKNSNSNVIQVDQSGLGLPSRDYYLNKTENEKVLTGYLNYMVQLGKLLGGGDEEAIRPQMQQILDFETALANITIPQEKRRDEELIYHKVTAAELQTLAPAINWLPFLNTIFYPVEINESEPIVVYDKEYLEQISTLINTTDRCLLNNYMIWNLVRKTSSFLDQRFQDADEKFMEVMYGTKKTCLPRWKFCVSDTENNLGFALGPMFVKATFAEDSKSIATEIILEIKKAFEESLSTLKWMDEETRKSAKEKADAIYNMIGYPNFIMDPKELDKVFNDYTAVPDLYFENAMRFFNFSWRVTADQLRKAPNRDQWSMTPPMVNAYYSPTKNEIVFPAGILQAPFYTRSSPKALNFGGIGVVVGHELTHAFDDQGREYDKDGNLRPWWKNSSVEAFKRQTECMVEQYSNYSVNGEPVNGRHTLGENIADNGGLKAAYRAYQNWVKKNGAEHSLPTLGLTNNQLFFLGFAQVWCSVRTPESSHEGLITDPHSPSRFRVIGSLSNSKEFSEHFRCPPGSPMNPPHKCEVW
# [7] = Oral bioavailability in CD1 mouse at 10 mg/kg; format: ADME, organism-based; details: in vivo
# Outline: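 CD-1 mice given a single iv dose (4 mg/kg) and a single oral (po) dose (10 mg/kg). Plasma AUC0-∞ was measured, and absolute oral bioavailability F (%) was calculated from the oral versus iv exposure.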
# [8] = Protein binding in dog plasma; format: ADME, cell-free, Canis lupus familiaris; details: read-out: PPB (converted)
# [9] = molecular target: Coagulation factor VII (Homo sapiens) (UniProt P08709); test: Inhibition of human factor 7a at 10 uM
# [10] = Protein binding in mouse plasma; format: ADME, cell-free; details: read-out: PPB (converted)
# Cytochrome P450 2C19 = Cytochrome P450 2C19 (Homo sapiens, UniProt P33261); test: Inhibition of human recombinant CYP2C19 upto 30 uM; format: ADME; details: recombinant enzyme
# Chain of Cytochrome P450 2C19 (P33261 whole entry, canonical isoform): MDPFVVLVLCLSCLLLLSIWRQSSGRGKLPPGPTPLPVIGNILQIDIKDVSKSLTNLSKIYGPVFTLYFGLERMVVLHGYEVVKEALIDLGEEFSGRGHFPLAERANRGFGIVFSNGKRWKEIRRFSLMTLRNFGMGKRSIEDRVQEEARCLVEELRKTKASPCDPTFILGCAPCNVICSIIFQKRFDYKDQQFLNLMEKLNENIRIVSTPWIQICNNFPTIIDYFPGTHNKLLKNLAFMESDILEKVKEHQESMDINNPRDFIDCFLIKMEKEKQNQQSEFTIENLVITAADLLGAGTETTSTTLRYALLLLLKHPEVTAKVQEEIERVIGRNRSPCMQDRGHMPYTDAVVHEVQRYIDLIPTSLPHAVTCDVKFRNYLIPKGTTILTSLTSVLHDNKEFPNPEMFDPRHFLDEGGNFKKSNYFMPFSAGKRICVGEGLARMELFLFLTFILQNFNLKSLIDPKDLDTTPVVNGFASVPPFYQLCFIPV
# Outline: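 Recombinant human P-450 isoforms (1A2, 2C9, 2C19, 2D6) with fluorescent P-450 substrates; tested at concentrations up to 30 µM to gauge inhibition.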
# [11] = AUC (0 to infinity) in CD1 mouse at 10 mg/kg, po; format: ADME, organism-based; set-up: time infinity, dose 10 mg/kg, route oral; details: plasma
# Outline: (§2)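 CD-1 mice received a single dose by the iv or oral route. AUC from 0 to infinity was reported with terminal half-life, Vss, clearance and absolute oral bioavailability.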
# [12] = molecular target: 72 kDa type IV collagenase (Homo sapiens) (UniProt P08253); test: Inhibition of human MMP2 at 10 uM
# Chain of 72 kDa type IV collagenase (Homo sapiens) (P08253 110-660 limits assumed): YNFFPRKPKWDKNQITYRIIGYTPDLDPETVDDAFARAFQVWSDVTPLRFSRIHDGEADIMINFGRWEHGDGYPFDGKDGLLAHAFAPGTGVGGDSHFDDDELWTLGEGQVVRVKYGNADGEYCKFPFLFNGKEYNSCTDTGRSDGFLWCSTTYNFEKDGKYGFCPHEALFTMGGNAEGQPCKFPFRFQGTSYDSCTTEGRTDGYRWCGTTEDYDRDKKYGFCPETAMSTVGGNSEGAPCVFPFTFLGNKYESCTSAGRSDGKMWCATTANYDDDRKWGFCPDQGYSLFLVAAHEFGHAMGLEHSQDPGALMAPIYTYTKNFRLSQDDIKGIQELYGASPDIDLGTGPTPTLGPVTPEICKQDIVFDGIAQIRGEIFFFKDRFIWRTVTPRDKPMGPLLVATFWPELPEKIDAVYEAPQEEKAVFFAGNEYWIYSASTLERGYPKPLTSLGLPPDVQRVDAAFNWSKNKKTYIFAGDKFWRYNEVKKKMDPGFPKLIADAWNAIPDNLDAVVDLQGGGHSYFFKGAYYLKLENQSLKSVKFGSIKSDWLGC
# [13] = molecular target: Coagulation factor X (Homo sapiens) (UniProt P00742); test: Inhibition of human factor 10a at 10 uM
# Chain of Coagulation factor X (Homo sapiens) (P00742 41-179 limits assumed): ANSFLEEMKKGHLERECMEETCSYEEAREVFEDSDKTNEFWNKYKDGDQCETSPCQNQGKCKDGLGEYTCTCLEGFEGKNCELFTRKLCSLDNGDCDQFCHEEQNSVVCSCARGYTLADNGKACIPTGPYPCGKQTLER
# Chain of Coagulation factor X (Homo sapiens) (P00742 235-488 limits assumed): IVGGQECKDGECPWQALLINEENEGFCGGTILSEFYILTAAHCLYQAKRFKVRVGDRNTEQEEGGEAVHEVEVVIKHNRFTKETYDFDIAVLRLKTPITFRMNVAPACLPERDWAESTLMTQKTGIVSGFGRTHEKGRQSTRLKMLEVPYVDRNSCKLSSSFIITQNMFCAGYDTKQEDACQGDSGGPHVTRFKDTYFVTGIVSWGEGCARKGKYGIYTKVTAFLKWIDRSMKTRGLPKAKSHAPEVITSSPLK
# [14] = Volume of distribution at steady state in Sprague-Dawley rat at 0.2 mg/kg, iv; format: ADME, organism-based; set-up: dose 0.2 mg/kg, route intravenous; details: in vivo, read-out: Vdss
# Outline: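 Single-dose pharmacokinetics after iv or oral administration in female Sprague–Dawley rats and in CD-1 mice; plasma exposure (AUC0–∞) used to derive steady-state volume of distribution, clearance, terminal half-life and absolute oral bioavailability.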
# [15] = molecular target: Disintegrin and metalloproteinase domain-containing protein 17 (Homo sapiens) (UniProt P78536); test: Inhibition of human TACE at 10 uM
# Chain of Disintegrin and metalloproteinase domain-containing protein 17 (Homo sapiens) (P78536 whole entry, the tested form may be a part): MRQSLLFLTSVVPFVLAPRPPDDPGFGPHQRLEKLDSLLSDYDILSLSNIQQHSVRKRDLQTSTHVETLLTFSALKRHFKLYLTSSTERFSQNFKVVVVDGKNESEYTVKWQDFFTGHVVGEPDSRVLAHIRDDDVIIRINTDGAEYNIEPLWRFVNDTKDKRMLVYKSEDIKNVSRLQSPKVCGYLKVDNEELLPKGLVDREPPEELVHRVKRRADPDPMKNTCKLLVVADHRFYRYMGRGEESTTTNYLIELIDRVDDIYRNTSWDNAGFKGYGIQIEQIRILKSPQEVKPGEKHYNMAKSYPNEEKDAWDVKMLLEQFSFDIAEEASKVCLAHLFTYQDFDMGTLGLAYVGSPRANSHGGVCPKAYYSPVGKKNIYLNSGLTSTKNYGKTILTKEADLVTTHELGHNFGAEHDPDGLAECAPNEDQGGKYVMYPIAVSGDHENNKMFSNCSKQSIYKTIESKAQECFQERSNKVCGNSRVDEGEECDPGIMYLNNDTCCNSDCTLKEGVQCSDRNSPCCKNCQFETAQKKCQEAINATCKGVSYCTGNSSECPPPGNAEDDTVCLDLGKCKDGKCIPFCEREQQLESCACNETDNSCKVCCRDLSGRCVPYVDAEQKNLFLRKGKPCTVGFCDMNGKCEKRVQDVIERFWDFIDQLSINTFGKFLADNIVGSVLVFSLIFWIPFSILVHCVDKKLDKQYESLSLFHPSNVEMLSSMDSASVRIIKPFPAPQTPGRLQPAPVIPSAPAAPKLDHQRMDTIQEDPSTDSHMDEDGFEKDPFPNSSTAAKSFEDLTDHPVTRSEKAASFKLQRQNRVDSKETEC
# [16] = Oral bioavailability in Sprague-Dawley rat at 0.8 mg/kg; format: ADME, organism-based; details: in vivo
# Outline: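 Female Sprague-Dawley rats given a single iv dose (0.2 mg/kg) and a single oral dose (0.8 mg/kg). Plasma AUC0-∞ was determined, and absolute oral bioavailability F (%) was derived by comparing oral with iv exposure.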
# Chymase (Homo sapiens) = Chymase (Homo sapiens) (UniProt P23946); test: Inhibition of human chymase at 10 uM
# Chain of Chymase (Homo sapiens) (P23946 whole entry): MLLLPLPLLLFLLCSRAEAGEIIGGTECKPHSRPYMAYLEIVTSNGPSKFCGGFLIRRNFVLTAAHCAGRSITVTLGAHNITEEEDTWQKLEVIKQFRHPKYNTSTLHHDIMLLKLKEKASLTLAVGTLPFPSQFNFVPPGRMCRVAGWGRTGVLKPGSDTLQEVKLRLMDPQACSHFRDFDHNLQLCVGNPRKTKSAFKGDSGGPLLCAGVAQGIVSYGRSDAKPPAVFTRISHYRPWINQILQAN
# [17] = Clearance in Sprague-Dawley rat at 0.2 mg/kg, iv; format: ADME, organism-based; set-up: dose 0.2 mg/kg, route intravenous; details: in vivo; outline: as §1
# [18] = molecular target: Plasminogen (Homo sapiens) (UniProt P00747); test: Inhibition of human plasmin at 10 uM
# [19] = AUC (0 to infinity) in CD1 mouse at 4 mg/kg, iv; format: ADME, organism-based; set-up: time infinity, dose 4 mg/kg, route intravenous; details: plasma; outline: as §2
# Chain of Stromelysin-1 (Homo sapiens) (P08254 100-477 limits assumed): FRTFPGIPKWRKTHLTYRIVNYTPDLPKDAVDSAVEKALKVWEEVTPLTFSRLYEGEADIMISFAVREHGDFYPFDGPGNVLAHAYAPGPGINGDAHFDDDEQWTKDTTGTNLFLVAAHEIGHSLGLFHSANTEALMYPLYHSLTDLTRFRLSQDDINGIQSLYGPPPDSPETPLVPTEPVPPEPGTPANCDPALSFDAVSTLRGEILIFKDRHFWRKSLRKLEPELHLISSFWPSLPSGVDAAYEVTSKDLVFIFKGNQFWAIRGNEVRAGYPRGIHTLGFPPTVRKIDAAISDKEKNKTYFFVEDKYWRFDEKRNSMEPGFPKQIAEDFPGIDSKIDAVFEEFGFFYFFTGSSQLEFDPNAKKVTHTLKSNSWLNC
structure (smiles),measurement,setting,value
CC(C)C[C@H](NC(=O)[C@@H](NC(=O)c1cccc(-c2ccccc2)n1)[C@@H](C)O)B(O)O [DELANZOMIB],inhibition,[1],12%
same,inhibition,[2],-3%
same,half-life,[3],15 h
same,inhibition,Homo sapiens,-3%
same,inhibition,Caspase-8 (Homo sapiens),-2%
same,Activity,Cytochrome P450 1A2,Not Active
same,pIC50,A2780,7.86
same,inhibition,[4],1%
same,pIC50,[5],8.42
same,inhibition,[6],21%
same,bioavailability,[7],39%
same,fraction unbound,[8],0.001
same,inhibition,[9],2%
same,fraction unbound,[10],0.001
same,Activity,Cytochrome P450 2C19,Not Active
same,AUC(0-inf),[11],2850 ng·h/mL
same,inhibition,[12],-5%
same,inhibition,[13],-2%
same,Vd,[14],18.1 L/kg
same,inhibition,[15],1%
same,bioavailability,[16],54%
same,inhibition,Chymase (Homo sapiens),80%
same,clearance,[17],3.17 mL/min/kg
same,inhibition,[18],-1%
same,AUC(0-inf),[19],2910 ng·h/mL
